Experiments:
[1] = biological target: Receptor-type tyrosine-protein phosphatase F (Homo sapiens, UniProt P10586); test: Inhibition of LAR (unknown origin)
[2] = biological target: T1, Tyrosine-protein phosphatase non-receptor type 1 (Homo sapiens, UniProt P18031); test: Inhibition of GST-tagged PTP1B (unknown origin) using pNPP as substrate measured for 2 mins by colorimetric analysis
T1 sequence (P18031 whole entry): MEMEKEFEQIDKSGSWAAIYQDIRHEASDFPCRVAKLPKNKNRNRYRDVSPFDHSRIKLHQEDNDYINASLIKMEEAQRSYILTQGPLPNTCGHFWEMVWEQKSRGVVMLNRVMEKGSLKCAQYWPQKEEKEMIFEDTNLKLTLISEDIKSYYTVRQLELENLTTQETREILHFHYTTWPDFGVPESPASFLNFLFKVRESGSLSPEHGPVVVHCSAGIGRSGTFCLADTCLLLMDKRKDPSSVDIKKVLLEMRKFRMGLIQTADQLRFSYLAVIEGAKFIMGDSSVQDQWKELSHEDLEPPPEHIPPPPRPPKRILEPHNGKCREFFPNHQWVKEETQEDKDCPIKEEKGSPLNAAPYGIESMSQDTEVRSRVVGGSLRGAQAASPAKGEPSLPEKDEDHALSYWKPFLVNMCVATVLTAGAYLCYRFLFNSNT

[3] = biological target: T2, Tyrosine-protein phosphatase non-receptor type 2 (Homo sapiens, UniProt P17706); test: Inhibition of TCPTP (unknown origin)
T2 sequence (P17706 whole entry): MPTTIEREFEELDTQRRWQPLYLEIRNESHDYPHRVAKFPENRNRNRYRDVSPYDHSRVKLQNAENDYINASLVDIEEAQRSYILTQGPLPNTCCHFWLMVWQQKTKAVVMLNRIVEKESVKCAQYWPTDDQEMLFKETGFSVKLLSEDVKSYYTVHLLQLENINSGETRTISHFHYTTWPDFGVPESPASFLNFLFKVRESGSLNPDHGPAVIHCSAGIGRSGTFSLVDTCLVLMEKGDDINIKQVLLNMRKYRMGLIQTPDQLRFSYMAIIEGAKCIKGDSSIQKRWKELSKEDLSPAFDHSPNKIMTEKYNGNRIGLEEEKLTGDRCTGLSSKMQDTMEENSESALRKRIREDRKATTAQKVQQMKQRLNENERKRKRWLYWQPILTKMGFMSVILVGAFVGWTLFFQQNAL

[4] = biological target: T3, Tyrosine-protein phosphatase non-receptor type 1 (Rattus norvegicus) (UniProt P20417); test: Inhibition of PTP1B in rat L6 cells assessed as insulin-induced Akt phosphorylation preincubated for 2 hrs followed by insulin challenge for 10 mins by Western blotting analysis; assay type: cell-based
T3 sequence (whole entry): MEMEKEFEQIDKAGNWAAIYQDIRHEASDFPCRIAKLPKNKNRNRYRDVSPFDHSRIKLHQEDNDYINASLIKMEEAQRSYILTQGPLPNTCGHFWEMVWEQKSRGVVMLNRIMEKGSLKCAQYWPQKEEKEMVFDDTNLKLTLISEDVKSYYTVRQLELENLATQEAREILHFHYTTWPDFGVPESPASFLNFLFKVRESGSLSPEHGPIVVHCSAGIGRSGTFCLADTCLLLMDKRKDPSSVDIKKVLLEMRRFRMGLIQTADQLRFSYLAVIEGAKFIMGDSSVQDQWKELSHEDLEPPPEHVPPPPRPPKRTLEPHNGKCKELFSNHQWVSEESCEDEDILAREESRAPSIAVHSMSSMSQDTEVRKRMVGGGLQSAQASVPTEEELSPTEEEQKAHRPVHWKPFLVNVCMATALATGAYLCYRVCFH
Summary of the method: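 Rat L6 myoblasts were differentiated in DMEM with 2% FBS and used as myotubes 5–7 days later. They were serum-starved 2 h, treated with compound 2 h (0.2% DMSO vehicle), then given 10 nM insulin for 10 min. Lysates were run on 8% SDS-PAGE and immunoblotted for phospho-Akt (Ser473), with β-actin as loading control.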

[5] = biological target: T4, Tyrosine-protein phosphatase non-receptor type 1 (Homo sapiens) (UniProt P18031); test: Inhibition of PTP1B (unknown origin) expressed in CHO cells over-expressing human IR assessed as increase in insulin-mediated IR-beta phosphorylation preincubated for 2 hrs followed by insulin challenge for 10 mins by Western blotting analysis; assay type: cell-based
T4 sequence (whole entry): T1 sequence (P18031 whole entry)
Summary of the method: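 CHO cells overexpressing human IR, grown in Ham's F-12 with 10% FBS at 37 °C, 5% CO2. Cells were serum-starved 2 h, then exposed to compound for 2 h (0.2% DMSO vehicle; 1 mM sodium orthovanadate as positive control). They were then stimulated with 10 nM insulin for 10 min. Lysates were run on 8% SDS-PAGE and immunoblotted with anti-pTyr, using β-actin as the loading control.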

[6] = biological target: T3, Tyrosine-protein phosphatase non-receptor type 1 (Rattus norvegicus); test: Inhibition of PTP1B in rat L6 cells assessed as insulin-stimulated 2-deoxy-[3H]-deoxy-glucose uptake at 10 uM preincubated for 2 hrs followed by insulin challenge for 30 mins; assay type: cell-based
Summary of the method: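 Differentiated L6 myotubes were serum-starved 2 h, treated with compound, then stimulated with 10 nM insulin for 30 min. Cells were washed in HEPES-buffered saline, pH 7.4, and incubated 15 min with 2-deoxy-[3H]-glucose. After ice-cold PBS washes they were lysed in 0.1% Triton X-100 and radioactivity was counted. Data are averages of at least three independent replicates.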

[7] = biological target: Tyrosine-protein phosphatase non-receptor type 6 (Homo sapiens, UniProt P29350); test: Inhibition of SHP-1 (unknown origin)
[8] = biological target: T5, Tyrosine-protein phosphatase non-receptor type 11 (Homo sapiens, UniProt Q06124); test: Inhibition of SHP-2 (unknown origin)
T5 sequence (Q06124 whole entry): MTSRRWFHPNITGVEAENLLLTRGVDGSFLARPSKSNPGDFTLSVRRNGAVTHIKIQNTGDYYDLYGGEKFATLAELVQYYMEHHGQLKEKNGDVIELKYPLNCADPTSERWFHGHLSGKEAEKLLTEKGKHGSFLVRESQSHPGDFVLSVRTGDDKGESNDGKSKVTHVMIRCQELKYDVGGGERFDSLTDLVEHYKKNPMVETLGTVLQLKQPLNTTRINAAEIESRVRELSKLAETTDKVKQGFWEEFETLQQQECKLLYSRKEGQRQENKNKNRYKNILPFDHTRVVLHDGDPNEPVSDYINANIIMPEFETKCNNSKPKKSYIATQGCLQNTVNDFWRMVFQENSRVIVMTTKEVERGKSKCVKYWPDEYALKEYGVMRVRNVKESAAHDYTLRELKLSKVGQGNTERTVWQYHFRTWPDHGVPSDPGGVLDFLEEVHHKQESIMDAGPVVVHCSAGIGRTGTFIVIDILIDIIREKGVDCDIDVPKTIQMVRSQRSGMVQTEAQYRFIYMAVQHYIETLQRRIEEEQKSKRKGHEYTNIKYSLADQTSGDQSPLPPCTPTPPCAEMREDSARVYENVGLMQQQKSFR

Homo sapiens = species: Homo sapiens; test: Selectivity ratio of IC50 for TCPTP (unknown origin) to IC50 for GST-tagged PTP1B (unknown origin)

Sequence of Tyrosine-protein phosphatase non-receptor type 6 (P29350 whole entry): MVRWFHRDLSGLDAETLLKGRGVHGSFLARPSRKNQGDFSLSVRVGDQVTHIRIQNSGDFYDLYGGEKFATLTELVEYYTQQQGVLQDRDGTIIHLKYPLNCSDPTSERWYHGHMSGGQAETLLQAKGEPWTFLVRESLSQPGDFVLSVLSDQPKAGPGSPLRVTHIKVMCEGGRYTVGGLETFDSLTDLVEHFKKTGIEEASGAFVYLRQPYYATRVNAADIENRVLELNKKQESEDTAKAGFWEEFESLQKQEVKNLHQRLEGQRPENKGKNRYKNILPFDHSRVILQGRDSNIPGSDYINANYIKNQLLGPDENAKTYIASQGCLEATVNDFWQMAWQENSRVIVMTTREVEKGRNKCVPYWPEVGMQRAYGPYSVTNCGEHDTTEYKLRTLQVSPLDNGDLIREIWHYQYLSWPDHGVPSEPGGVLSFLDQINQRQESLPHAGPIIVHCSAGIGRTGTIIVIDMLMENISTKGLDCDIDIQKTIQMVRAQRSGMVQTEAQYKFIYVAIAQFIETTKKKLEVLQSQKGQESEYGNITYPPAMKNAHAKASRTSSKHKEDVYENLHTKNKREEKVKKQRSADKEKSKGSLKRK
Sequence of Receptor-type tyrosine-protein phosphatase F (P10586 whole entry): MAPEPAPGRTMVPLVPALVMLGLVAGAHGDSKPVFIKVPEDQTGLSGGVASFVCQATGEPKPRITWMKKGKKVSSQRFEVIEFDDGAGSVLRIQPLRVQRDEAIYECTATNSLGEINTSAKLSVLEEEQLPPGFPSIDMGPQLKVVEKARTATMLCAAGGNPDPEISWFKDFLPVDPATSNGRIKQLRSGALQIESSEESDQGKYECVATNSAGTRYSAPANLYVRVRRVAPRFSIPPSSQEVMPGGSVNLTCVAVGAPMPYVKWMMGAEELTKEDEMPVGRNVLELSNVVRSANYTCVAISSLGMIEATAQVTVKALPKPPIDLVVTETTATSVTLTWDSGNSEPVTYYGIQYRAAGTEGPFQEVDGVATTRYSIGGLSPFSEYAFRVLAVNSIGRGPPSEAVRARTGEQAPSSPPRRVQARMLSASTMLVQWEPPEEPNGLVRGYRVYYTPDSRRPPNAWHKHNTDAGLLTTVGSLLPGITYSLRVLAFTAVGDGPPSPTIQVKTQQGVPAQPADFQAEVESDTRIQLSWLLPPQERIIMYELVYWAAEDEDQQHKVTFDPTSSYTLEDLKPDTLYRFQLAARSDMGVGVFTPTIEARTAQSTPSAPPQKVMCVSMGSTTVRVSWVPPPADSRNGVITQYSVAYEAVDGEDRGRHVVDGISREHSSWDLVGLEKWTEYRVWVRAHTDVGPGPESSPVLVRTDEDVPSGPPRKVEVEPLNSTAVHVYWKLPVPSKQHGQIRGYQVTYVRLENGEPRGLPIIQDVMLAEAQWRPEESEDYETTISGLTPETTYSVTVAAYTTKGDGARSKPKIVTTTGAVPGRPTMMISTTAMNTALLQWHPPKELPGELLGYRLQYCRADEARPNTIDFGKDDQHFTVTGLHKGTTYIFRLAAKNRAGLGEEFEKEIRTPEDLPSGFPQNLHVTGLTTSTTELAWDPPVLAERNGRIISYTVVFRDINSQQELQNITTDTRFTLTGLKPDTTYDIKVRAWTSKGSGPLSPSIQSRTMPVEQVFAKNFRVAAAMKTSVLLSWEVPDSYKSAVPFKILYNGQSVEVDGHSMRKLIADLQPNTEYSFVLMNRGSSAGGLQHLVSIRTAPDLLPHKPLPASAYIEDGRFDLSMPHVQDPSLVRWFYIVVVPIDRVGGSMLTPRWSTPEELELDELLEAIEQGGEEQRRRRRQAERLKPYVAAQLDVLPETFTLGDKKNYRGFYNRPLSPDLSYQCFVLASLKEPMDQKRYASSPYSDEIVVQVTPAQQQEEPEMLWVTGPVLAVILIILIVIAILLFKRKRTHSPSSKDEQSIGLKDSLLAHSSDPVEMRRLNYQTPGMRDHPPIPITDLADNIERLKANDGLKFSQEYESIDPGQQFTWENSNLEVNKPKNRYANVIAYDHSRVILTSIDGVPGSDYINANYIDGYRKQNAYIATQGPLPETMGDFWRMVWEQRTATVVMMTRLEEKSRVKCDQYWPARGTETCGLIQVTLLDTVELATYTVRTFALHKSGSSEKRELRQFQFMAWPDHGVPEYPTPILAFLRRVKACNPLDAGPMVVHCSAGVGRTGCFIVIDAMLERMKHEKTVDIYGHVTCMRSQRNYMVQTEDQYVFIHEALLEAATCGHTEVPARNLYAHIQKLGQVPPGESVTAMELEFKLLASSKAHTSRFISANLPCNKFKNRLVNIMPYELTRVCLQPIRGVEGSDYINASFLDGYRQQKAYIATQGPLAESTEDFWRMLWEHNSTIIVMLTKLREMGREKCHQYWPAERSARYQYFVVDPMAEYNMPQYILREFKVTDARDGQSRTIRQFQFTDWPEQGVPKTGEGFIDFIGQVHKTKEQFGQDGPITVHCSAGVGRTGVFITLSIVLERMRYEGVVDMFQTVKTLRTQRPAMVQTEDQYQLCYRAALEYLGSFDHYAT

SMILES: O=C(CCc1c[nH]c2ccccc12)N[C@@H](Cc1ccc(OCc2ccccc2)cc1)c1nc(C(=O)Nc2cc(F)ccc2C(=O)O)c(-c2ccccc2)s1
- IC50 [1]: > 20 µM
- IC50 [2]: 0.54 µM
- IC50 [3]: 1.42 µM
- inhibition [4]: Dose-dependent effect
- inhibition [5]: Dose-dependent effect
- inhibition [6]: 40%
- IC50 [7]: 12.6 µM
- IC50 [8]: 9.89 µM
- Ratio IC50 (Homo sapiens): 2.6
